Measurements from EPA's CvTdb concentration-time database.

Legend:
[1] = tested on: human; assay: concentration in expired air after dosing; conditions: dosed: trichloroethylene, 100 ppm, inhalation, duration: 4 hr, person
Procedure, shortened: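 A PubMed search, classifier screening and manual review identified published in vivo toxicokinetic studies, which together with two structured collections supplied concentration-versus-time and amount-versus-time points. Points were mostly digitised from plot screenshots with WebPlotDigitizer, otherwise copied from tables. Dose, route, subject details and medium were hand-curated from each paper, and sampling and analytical methods are those of the sources, often unreported.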

[2] = tested on: rat; assay: concentration in expired air after dosing; conditions: dosed: trichloroethylene, male
[3] = tested on: Rat; assay: concentration in kidney after dosing; conditions: 1848 h; dosed: Perfluorooctane Sulfonate; 2 mg/kg; oral; Female; Harlan Sprague Dawley
[4] = tested on: Rat; assay: concentration in liver after dosing; conditions: 1848 h; dosed: Perfluorooctane Sulfonate; 20 mg/kg; oral; Male; Harlan Sprague Dawley
[5] = tested on: Rat; assay: concentration in liver after dosing; conditions: 6 h; dosed: Perfluorooctane Sulfonate; 20 mg/kg; oral; Female; F344
[6] = tested on: Rat; assay: concentration in liver after dosing; conditions: 1848 h; dosed: Perfluorooctane Sulfonate; 2 mg/kg; oral; Female; Harlan Sprague Dawley
[7] = tested on: Rat; assay: concentration in liver after dosing; conditions: 1848 h; dosed: Perfluorooctane Sulfonate; 2 mg/kg; oral; Female; Harlan Sprague Dawley; remark: listed apart in the source
[8] = tested on: Rat; assay: concentration in plasma after dosing; conditions: dosed: Perfluorooctane Sulfonate, 2 mg/kg, iv, Female, F344
[9] = tested on: Rat; assay: concentration in kidney after dosing; conditions: 24 h; dosed: Perfluorooctane Sulfonate; 20 mg/kg; oral; Female; F344
[10] = tested on: Rat; assay: concentration in liver after dosing; conditions: 864 h; dosed: Perfluorooctane Sulfonate; 20 mg/kg; oral; Female; F344

ClC=C(Cl)Cl [trichloroethylene]
[1]
Conditions	concentration in expired air [ppm]
0.2505 h	6.43
0.4903 h	4.4
1.01 h	2.66
2.009 h	1.42
4.008 h	1.29
5.993 h	1.15
8.005 h	0.514
10.04 h	0.377
11.99 h	0.34
13.99 h	0.738
86 s	24.7

concentration in expired air [ng/mL], [2], inhalation, duration: 2 hr, Sprague Dawley
Conditions	50 ppm	500 ppm
0.1579 h	–	1570
0.1611 h	155	–
0.242 h	178	–
0.2441 h	–	1630
0.3273 h	–	1620
0.3301 h	176	–
0.4933 h	177	1730
0.6596 h	–	1730
0.6597 h	179	–
0.8258 h	–	1800
0.8264 h	173	–
0.9952 h	–	1830
0.9958 h	179	–
1.165 h	188	1850
1.328 h	–	1740
1.332 h	184	–
1.497 h	–	1840
1.498 h	193	–
1.661 h	185	–
1.664 h	–	1820
1.825 h	183	–
1.83 h	–	1910
1.991 h	178	–
2 h	–	1790
2.008 h	61.8	–
2.016 h	–	704
2.04 h	35.4	–
2.049 h	–	532
2.071 h	30.5	–
2.081 h	–	458
2.103 h	8.92	–
2.113 h	–	399
2.157 h	17.3	–
2.161 h	–	379
2.238 h	13.8	–
2.248 h	–	359
2.493 h	10.2	–
2.501 h	–	221
2.741 h	7.87	–
2.754 h	–	152
2.992 h	7.93	–
3 h	–	97.3
3.244 h	5.59	–
3.25 h	–	82
3.495 h	2.05	–
3.502 h	–	52.1
3.746 h	0.904	22.1
3.994 h	2.17	–
3.998 h	–	26.5
4.494 h	1.08	–
4.501 h	–	25.5
4.996 h	1.2	–
5 h	–	14.7
40 s	129	–
42 s	–	1270
151 s	148	–
167 s	–	1440
285 s	161	–
293 s	–	1500

[2], 6 mg/kg, oral, Wistar
Conditions	concentration in expired air [ppm]
0.1223 h	4.6
0.1642 h	3.99
0.219 h	3.8
0.2464 h	2.7
0.4982 h	1.12
0.7463 h	0.349
1 h	0.198
1.245 h	0.161
1.496 h	0.113
1.748 h	0.0858
2 h	0.0858
99 s	0.987
289 s	3.59

O=S(=O)([O-])C(F)(F)C(F)(F)C(F)(F)C(F)(F)C(F)(F)C(F)(F)C(F)(F)C(F)(F)F [Perfluorooctane Sulfonate]
Conditions	concentration in kidney [ng/g]	concentration in liver [ng/g]
[3]	2040	–
[4]	–	37900
[5]	–	169000
[6]	–	5940
[7]	–	12000
[9]	127000	–
[10]	–	71400

[8]
Conditions	concentration in plasma [ng/mL]
5 min	5510
24 h	4250
1704 h	232
